Measurements gathered from unrelated publications.
Compare with care: the assays were run in different laboratories.

| Compound | host | sample | route | dose | notes | half-life |
| --- | --- | --- | --- | --- | --- | --- |
| Cc1[nH]c(C)c(S(=O)(=O)Nc2ccc(C(F)(F)F)c(Cl)c2)c1C(=O)N1CCC(F)(F)C1 | male CD-1 mouse | plasma | intraperitoneal | 40 mg/kg | – | 238 min |
| Cc1ccc(OCC(=O)N[C@@H](Cc2c[nH]c3ccccc23)C(=O)OC(C)C)cc1 | male Sprague-Dawley mouse | plasma | oral | 20 mg/kg | – | 366 min |
| NCc1cc2c(cc1F)C(=O)N(C1CCC(=O)NC1=O)C2 (stereo not shown) | male CD-1 mouse | plasma | oral | 10 mg/kg | – | 138 min |
| Cc1cc(-c2ccnc3[nH]cc(F)c23)cc(F)c1[C@@]1(O)[C@H](C)CN(C2CCS(=O)(=O)CC2)C[C@@H]1C | male CD-1 mouse | plasma | intravenous | 1 mg/kg | – | 156 min |
| Cc1ccc(CCC(=O)Nc2nnc(S(N)(=O)=O)s2)cc1 | male BALB/c mouse | plasma | oral | 20 mg/kg | – | 278 min |
| CN(C)C(=O)c1cc2cnc(Nc3ccc(-c4ccc5c(=O)cc(N6CCOCC6)oc5c4)cc3)nc2n1C1CCCC1 | BALB/c mouse | plasma | oral | 20 mg/kg | – | 198 min |
| O=C1CCC(N2Cc3cc(C4CCN(Cc5ccccc5)CC4)ccc3C2=O)C(=O)N1 (stereo not shown) | male CD-1 mouse | plasma | intravenous | 1 mg/kg | – | 197 min |
| Cc1ncsc1-c1ccc([C@H](C)NC(=O)[C@@H]2C[C@@H](O)CN2C(=O)[C@@H](NC(=O)CCc2ccc(C#Cc3ccc(C(=O)NCCCn4cc(-c5ccc6c(c5)CCN6C(=O)Cc5cccc(OC(F)(F)F)c5)c5c(N)ncnc54)cc3)cn2)C(C)(C)C)cc1 | male C57BL/6 mouse | plasma | intravenous | 1 mg/kg | – | 276 min |
| COC1=CC(c2ccc[nH]2)=N/C1=C\c1cc(Cc2ccc(OC(F)(F)F)cc2)c(C)[nH]1.Cl | male CD-1 mouse | plasma | oral | 40 mg/kg | single dose | 3110 min |
| COCC(=O)N1CCc2[nH]c3c(Cl)c(Cl)ccc3c2[C@@H]1C | C57BL/6 mouse | blood | intravenous | 1 mg/kg | – | 39.2 min |
| COC1=CC(c2ccc[nH]2)=N/C1=C\c1[nH]c(Cc2ccc(OC(F)(F)F)cc2)cc1Cc1ccc(OC(F)(F)F)cc1 | male CD-1 mouse | plasma | oral | 40 mg/kg | single dose | 583 min |
| OCc1nc2ccc(NCc3ccc(C(F)(F)F)cc3)cc2[nH]1 | male BALB/c mouse | plasma | oral | 10 mg/kg | – | 216 min |
| COc1ccc(C[C@H](NC(=O)[C@H](C)NC(=O)CN2CCOCC2)C(=O)N[C@@H](Cc2ccccc2)C(=O)C2(C)CO2)cc1 (stereo in doubt) | mouse | plasma | intravenous | 20 mg/kg | single dose | 474 min |
| OCc1ccc(-c2nn(Cc3ccccc3)c3ccccc23)o1 | male CD-1 mouse | plasma | intravenous | 5 mg/kg | – | 83.4 min |
| Cc1ncsc1-c1ccc([C@H](C)NC(=O)[C@@H]2C[C@@H](O)CN2C(=O)[C@@H](NC(=O)CCCCCCCCCCC(=O)NCCCn2cc(-c3ccc4c(c3)CCN4C(=O)Cc3cccc(OC(F)(F)F)c3)c3c(N)ncnc32)C(C)(C)C)cc1 | mouse | plasma | intravenous | 1 mg/kg | – | 198 min |
| NCc1ccc(-c2nn(Cc3ccncc3)c3ccccc23)o1 | male CD-1 mouse | plasma | oral | 10 mg/kg | – | 105 min |
| COc1cccc2c(N3CCC(CCP(=O)(O)O)CC3)ncnc12 | female BALB/c mouse | serum | subcutaneous | 50 mg/kg | tumour-bearing | 102 min |
| Cc1ccc(C(C)C)cc1Oc1nccc(-c2c(-c3ccc(C(F)(F)F)cc3)ncn2C2CCN(CCO)CC2)n1 | male C57BL/6 mouse | liver | intraperitoneal | 10 mg/kg | – | 186 min |
| CC(C)C[C@@H]1CCO[C@@H]2[C@H](CN[C@@H]2C(=O)N[C@H]2[C@H]3O[C@H](SCC/C=C\[C@H]2C)[C@H](O)[C@@H](O)[C@H]3O)C1 | mouse | plasma | intravenous | 3 mg/kg | single dose | 280 min |
| NCc1ccc(-c2nn(Cc3ccccc3)c3ccccc23)o1 | male CD-1 mouse | plasma | oral | 10 mg/kg | – | 104 min |
| Cc1ncsc1-c1ccc([C@H](CC(=O)N2CCN(c3ccc(C#Cc4ccc(C(=O)N5CCC(n6cc(-c7ccc8c(c7)CCN8C(=O)Cc7cccc(OC(F)(F)F)c7)c7c(N)ncnc76)CC5)cc4)cn3)CC2)NC(=O)[C@@H]2C[C@@H](O)CN2C(=O)[C@@H](NC(=O)C2(F)CC2)C(C)(C)C)cc1 | male C57BL/6 mouse | plasma | intravenous | 1 mg/kg | – | 438 min |
| Cc1cc(-c2ccnc3[nH]cc(F)c23)cc(F)c1[C@@]1(O)[C@H](C)CN(C(=O)CN)C[C@@H]1C | male CD-1 mouse | plasma | intravenous | 1 mg/kg | – | 540 min |
